Compound activity from PubChem BioAssay.
In the library only some 2.9% were active in any assay of this set; here they are far more common.
SENP7 inh = blocks the human protease SENP7. recombinant SENP7, Z-RLRGG-aminoluciferin luminescence, 40 min. inhibition, % at 5 µM. 330,000 tested, 1.5% active. AID 434973;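 active = inhibition above about 50% at the single test dose, limit read from the data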;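 also: plate controls were DMSO with enzyme for no effect and no enzyme buffer wells for full effect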
SENP6 block = inhibitors of human SENP6 protease | 330,000 tested, 1.8% active | Recombinant SENP6 catalytic domain, aminoluciferin luminescence | inhibition, % at 10 µM | Q9GZR1;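 active = inhibition above about 50% at the single tested dose, limit read from the data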;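 also: plate controls were DMSO wells with enzyme for no effect and DMSO wells lacking enzyme for full effect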
Target sequence (Q9GZR1 628-1112 limits assumed): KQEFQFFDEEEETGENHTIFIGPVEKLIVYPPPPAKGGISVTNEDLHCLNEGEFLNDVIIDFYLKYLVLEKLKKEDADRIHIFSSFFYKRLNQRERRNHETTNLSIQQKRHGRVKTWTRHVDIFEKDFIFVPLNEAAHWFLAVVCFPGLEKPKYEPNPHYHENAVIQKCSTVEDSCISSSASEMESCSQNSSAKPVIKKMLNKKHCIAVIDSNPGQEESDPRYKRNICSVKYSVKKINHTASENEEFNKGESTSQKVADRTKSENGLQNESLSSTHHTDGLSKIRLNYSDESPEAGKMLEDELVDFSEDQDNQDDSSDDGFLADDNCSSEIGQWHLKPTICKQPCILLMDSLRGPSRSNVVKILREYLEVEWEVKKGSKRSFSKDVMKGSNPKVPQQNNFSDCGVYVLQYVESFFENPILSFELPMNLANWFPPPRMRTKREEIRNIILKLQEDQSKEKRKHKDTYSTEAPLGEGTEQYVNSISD
HSP90 inh = HSP90 refolding inhibition in rabbit reticulocyte lysate; inhibition, % at 5.6 µM; 290,000 tested, 0.91% active; luciferase refolding luminescence, 3 h;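 active = inhibition above the screen-wide mean plus 3 SD, computed separately per campaign, cut at about 16% in these data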;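 also: 0% = DMSO wells and 100% = 60 µM geldanamycin wells; inhibitors lower the luminescence because luciferase stays unfolded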
SENP8 block-1 = inhibitors of human SENP8 protease | Q96LD8 | purified SENP8, Z-RLRGG-aminoluciferin cleavage, luminescence | inhibition, % at 10 µM | 330,000 tested, 1.2% active | AID 2540; in the data active = inhibition above about 50%
SENP8 block-2 = blocks human SENP8 cleavage of Nedd8 substrate; Q96LD8; recombinant SENP8, Nedd8 substrate fluorescence; inhibition, % at 20 µM; 360,000 tested, 0.64% active; AID 602440; in the data active = inhibition mostly above about 40%, no sharp cut-off; inactive = mostly below about 27%
SENP1 FRET inh = SENP1 (human) catalytic domain inhibition; recombinant SENP1 catalytic domain, CyPet-SUMO1-YPet FRET cleavage; inhibition, % at 10 µM; AID 624204; 360,000 tested, 0.21% active;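 active = inhibition at least 30% at 10 µM, raw YFP signal under a set limit, fluorescence ratio 0.5 to 1.5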;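 also: 0% = enzyme with DMSO and 100% = no enzyme wells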
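Test system: human SENP1 catalytic domain; medium: Tris pH 8 buffer plus EDTA, NaCl, BME, BSA, NP40, catalase; incubation: 50 min reaction at room temperature; technique: FRET, CFP and YFP emission; controls: no-enzyme low control and enzyme-plus-DMSO high control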
SENP8 conf = human SENP8 inhibition, confirmed; shares compounds with SENP7 inh; Recombinant SENP8, Z-RLRGG-aminoluciferin luminescence, 60 min; inhibition, % at 12.5 µM; 6,200 tested, 40% active; AID 488912;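 active = mean inhibition across replicates above about 50%, limit read from the data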
SENP6 confirm = human SENP6 inhibition, confirmed; shares compounds with SENP7 inh; recombinant SENP6, Z-RLRGG-aminoluciferin luminescence; AID 488915; 6,200 tested, 58% active; inhibition, % at 12.5 µM
SENP7 conf = human SENP7 inhibition, confirmed | shares compounds with SENP7 inh | recombinant SENP7, Z-RLRGG-aminoluciferin luminescence, 40 min | inhibition, % at 12.5 µM | 6,200 tested, 69% active
Casp3 SENP sel = inhibits human caspase-3 in SENP selectivity test. inhibition, % at 12.5 µM. shares compounds with SENP7 inh. purified caspase-3, Z-DEVD-aminoluciferin luminescence, 60 min. 6,200 tested, 60% active;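 active = mean inhibition above about 50%, limit read from the data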;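 also: plate controls were enzyme with DMSO for no effect and wells without caspase-3 for full effect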
SENP luc ctr = interferes with luciferase luminescence in SENP counter-screen; shares compounds with SENP7 inh; Pre-incubated SENP8/Z-RLRGG-aminoluciferin, luciferase luminescence interference; inhibition, % at 12.5 µM; 6,200 tested, 39% active; AID 488919;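 active = mean inhibition above about 50% when retested at one dose, limit read from the data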;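 also: plate controls were DMSO wells with completed reaction for no effect and substrate without enzyme for full effect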
Active calls of the source: *; nt = no result given.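 The calls were made as follows, unless noted: active = mean inhibition above about 50% in the one-dose retest (limit read from the data); inactive = the rest.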

SMILES	SENP7 inh	SENP6 block	HSP90 inh	SENP8 block-1	SENP8 block-2	SENP1 FRET inh	SENP8 conf	SENP6 confirm	SENP7 conf	Casp3 SENP sel	SENP luc ctr
CC(=O)n1c2ccccc2c2ccccc21	2	-21	-6	-1	7	1	nt	nt	nt	nt	nt
O=C(Nc1ccc(F)c(Cl)c1)c1ccccc1	83*	78*	nt	77*	-2	-1	84*	82*	95*	78*	54*
Cc1nc2ccc(NC(=O)c3ccc(Cl)nc3)cc2s1	1	92*	5	-5	3	-8	2	-5	-9	8	-5
Cc1cccc(/C(N)=N/OC(=O)c2cccnc2)c1	80*	69*	5	49	25	-1	47	54*	85*	84*	58*
COc1ccccc1NC1=C(N2CCCCC2)C(=O)c2ccccc2C1=O	47	74*	5	73*	88*	-80	43	91*	72*	97*	-4
COc1ccc(C(=O)O/N=C(\C)c2ccccc2)cc1	100*	95*	0	97*	15	1	100*	101*	103*	99*	98*
Nc1ccc(-c2nc3cc(N)ccc3o2)cc1	41	52*	10	17	-469	-10	43	34	77*	67*	52*
Cc1cccc(/C(N)=N/OC(=O)c2ccc(Br)o2)c1	78*	80*	0	70*	12	-1	53*	77*	94*	86*	31
Cc1ccc(C(=O)N[C@H](C(=O)Nc2cccc(S(=O)(=O)N3CCOCC3)c2)C(C)C)cc1	nt	nt	nt	nt	7	3	nt	nt	nt	nt	nt
CC(Nc1cccc2ccccc12)C(=O)N/N=C/c1ccccn1 (stereo not given)	45	81*	3	85*	18	-13	-9	5	-4	1	4
O=C(O)c1ccccc1N/N=C/c1cc(Br)cc(Br)c1O	9	102*	-1	92*	5	-100	94*	98*	97*	70*	40
CCc1ccc(NC(=O)c2noc3c2CCC3)cc1	60*	88*	6	70*	13	-6	80*	80*	96*	84*	81*
Cc1ccc(CNC(=O)CNC(=O)c2c(C)nn(C)c2Cl)cc1	-2	-3	-2	-2	12	0	nt	nt	nt	nt	nt
O=C(Nc1ccc(-c2nc3cccnc3s2)cc1)C1CCCO1 (stereo not given)	94*	93*	60*	90*	-384	-23	95*	95*	101*	97*	79*
CC(CN1C(C)CCCC1C)OC(=O)c1ccc(F)cc1 (stereo not given)	0	-22	-2	1	14	0	nt	nt	nt	nt	nt
COc1cc(/C=N/N=C(\N)c2nonc2N)ccc1O	94*	93*	-1	89*	14	12	93*	92*	99*	94*	92*
COc1ccc(CN2CCC(Oc3cc(C(=O)NC4CC4)ccc3OC)CC2)c(O)c1	4	12	6	9	3	0	nt	nt	nt	nt	nt
CCOC(=O)N=Nc1c(O)n(CC(=O)OC)c2ccccc12	-5	2	3	-2	20	0	nt	nt	nt	nt	nt
c1ccc(CCCCNCC2COc3ccccc3O2)cc1 (stereo not given)	0	-5	1	5	0	-4	nt	nt	nt	nt	nt
COc1ccc(C(=O)CC(=O)c2ccccc2O)cc1	45	51*	-2	44	-25	2	48	47	83*	50	54*
Brc1ccc(N/N=C(/N=Nc2nn[nH]n2)c2ccccc2)cc1	1	10	-23	-1	40	4	nt	nt	nt	nt	nt
O=C(/C=C/c1ccc(O)cc1)c1ccc(NC2=C(N3CCCCC3)C(=O)c3ccccc3C2=O)cc1	48	76*	1	67*	25	-28	64*	85*	77*	95*	84*
CCC(C)NC(=O)c1cc2c(=O)n3ccccc3nc2s1 (stereo not given)	8	-8	-4	4	-281	-65	nt	nt	nt	nt	nt
N/C(=N\OC(=O)CCC1CCCC1)c1ccccc1	17	69*	-1	41	5	0	72*	71*	89*	83*	53*
CC1CCCN(C(=O)CCc2nnc(-c3ccc4c(c3)OCO4)o2)C1 (stereo not given)	4	-2	-2	8	-6	1	nt	nt	nt	nt	nt
SMILES	SENP7 inh	SENP6 block	HSP90 inh	SENP8 block-1	SENP8 block-2	SENP1 FRET inh	SENP8 conf	SENP6 confirm	SENP7 conf	Casp3 SENP sel	SENP luc ctr
CCOc1ccc2nc(NC(=O)c3ccoc3C)sc2c1	100*	96*	28*	98*	-158	-6	99*	100*	103*	99*	81*
CC(C)C1COC(c2cccc3ccccc23)=N1 (stereo not given)	92*	96*	-7	89*	7	0	60*	92*	100*	85*	48
O=C(O)c1ccc(COc2ccccc2[N+](=O)[O-])o1	30	57*	-4	15	15	1	46	35	71*	11	50*
CN1CCN(C(=O)c2cccc(S(=O)(=O)N3CCCC3)c2)CC1	-12	3	nt	-6	7	0	nt	nt	nt	nt	nt
O=C(Cc1ccccc1)Nc1nc2ccccc2s1	-1	5	-1	-13	-2	-5	nt	nt	nt	nt	nt
COc1ccc(NC(=O)Nc2ccc(F)cc2F)c(C)c1	4	-3	2	1	18	1	nt	nt	nt	nt	nt
NS(=O)(=O)c1ccc(N=Nc2c(-c3ccccc3)[nH]n(-c3nc(-c4ccccc4)cs3)c2=O)cc1	-7	0	3	-13	30	7	nt	nt	nt	nt	nt
Cc1ccc(N=Cc2sc(O)c3ccccc23)c(C)c1	-7	-25	6	-18	-10	-24	nt	nt	nt	nt	nt
Cc1cccc(C)c1NC(=O)CN(C)C(=O)C(c1ccccc1)c1ccccc1	91*	13	-2	1	4	1	-4	-3	-7	-3	-4
CC1=C(C(=O)N(C(C)C)C(C)C)CC(CC(=O)NC(c2ccccc2)c2ccccc2)C(=O)N1CCCN1CCCC1=O (stereo not given)	nt	nt	nt	nt	6	1	nt	nt	nt	nt	nt
COc1cc(-c2nnc(SCC3(c4ccc(Br)cc4)OCCO3)o2)cc(OC)c1OC	-6	-10	2	-2	0	-1	nt	nt	nt	nt	nt
Cc1ccc(C(=O)Nc2cccc3cccnc23)cc1Br	55*	4	nt	-5	4	-2	-2	2	9	23	12
